This is an account of results in ChEMBL document CHEMBL1949532, “Novel dendrimeric lipopeptides with antifungal activity” (Bioorg Med Chem Lett, 2012).

One may read the MIC as the lowest concentration found to suppress growth. Higher therefore signals weaker potency. Usually inhibition stands for the relative decrease from the control value, in per cent. Broadly, the EC50 is the midpoint of the concentration-response curve.

Structures are written as SMILES. Converted amounts (≈) assume the structure as drawn. The source made the active and inactive calls. The rule behind the calls is not given here.

The test system of data set [1] is Candida albicans. The data set can be described thus: Antifungal activity against Candida albicans ATCC 90028 after 24 to 48 hrs by serial broth microdilution susceptibility test. Type of data set: functional. Summed up:
(§1)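 MIC determined by serial microdilution in microplates. Candida inocula were prepared in L-glutamine-deficient RPMI-1640 medium.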
A general note: Broth dilution looks for growth in wells or tubes with falling amounts of substance.

The subject of data set [2] is Escherichia coli. Briefly: Antibacterial activity against Escherichia coli ATCC BAA-198 after 18 to 24 hrs by serial broth microdilution susceptibility test. Type of data set: functional. The method in brief: as §1
Data set [3] concerns Klebsiella pneumoniae subsp. pneumoniae. The data set can be described thus: Antibacterial activity against Klebsiella pneumoniae subsp. pneumoniae ATCC 13882 after 18 to 24 hrs by serial broth microdilution susceptibility test. The class given is functional. Summed up: as §1
The subject of another data set is Acinetobacter baumannii. Briefly: Antibacterial activity against Acinetobacter baumannii ATCC 19606 after 18 to 24 hrs by serial broth microdilution susceptibility test. The class given is functional. The settings on record: ATCC 19606 = CIP 70.34 = JCM 6841. Summed up: as §1
In data set [4] the test system is Candida albicans. The data set can be described thus: Inhibition of beta (1,3) glucan synthase in Candida albicans cell membrane using UDP-Glc as substrate assessed as aniline blue-glucan complex formation at 187 uM by microtiter-based fluorescence method. The method in brief:
(§2)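 β(1,3)-glucan synthase in the membrane fraction of C. albicans was assayed by a microtiter-based fluorescence method across a concentration range. Values are means of three independent experiments (SD); IC50 was determined.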

In data set [5] the test system is Candida albicans. Briefly: Inhibition of beta (1,3) glucan synthase in Candida albicans cell membrane using UDP-Glc as substrate assessed as aniline blue-glucan complex formation by microtiter-based fluorescence method. Summed up:
as §2

Data set [6] concerns Escherichia coli. The data set can be described thus: Antibacterial activity against Escherichia coli ATCC 25922 after 18 to 24 hrs by serial broth microdilution susceptibility test. Type of data set: functional. The method in brief: as §1
In a further data set the test system is Candida parapsilosis. The data set can be described thus: Antifungal activity against Candida parapsilosis ATCC 22019 after 24 to 48 hrs by serial broth microdilution susceptibility test. Type of data set: functional. The following applies: Lodderomyces parapsilosis. Summed up:
as §1

Data set [7] relates to Bordetella bronchiseptica. The data set can be described thus: Antibacterial activity against Bordetella bronchiseptica ATCC 4617 after 18 to 24 hrs by serial broth microdilution susceptibility test. The class given is functional. Summed up: as §1
The test system of data set [8] is Staphylococcus aureus. The data set can be described thus: Antibacterial activity against Staphylococcus aureus ATCC 25923 after 18 to 24 hrs by serial broth microdilution susceptibility test. Type of data set: functional. The method in brief: as §1
For data set [9], the system named is Candida albicans. The data set can be described thus: Antifungal activity against Candida albicans ATCC 10231 assessed as morphological changes at < 60 uM after 6 hrs by calcofluor white and aniline blue staining-based fluorescence microscopy. The class given is functional, organism-based. The method in brief: (§3)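 C. albicans ATCC 10231 yeast cells were incubated with compound for 6 h, at up to 2×MIC. Chitin was stained with Calcofluor White and glucan with Aniline Blue, then cells were examined by fluorescence microscopy against untreated controls.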

For data set [10], the system named is Staphylococcus aureus. The data set can be described thus: Antibacterial activity against Staphylococcus aureus ATCC 43300 after 18 to 24 hrs by serial broth microdilution susceptibility test. Type of data set: functional. The method in brief: as §1
The subject of data set [11] is Candida albicans. Briefly: Antifungal activity against Candida albicans ATCC 10231 assessed as pseudohyphae formation at 120 uM after 6 hrs by calcofluor white and aniline blue staining-based fluorescence microscopy. The class given is functional, organism-based. The method in brief:
as §3

Data set [12] is described as follows: Toxicity in human erythrocytes assessed as hemolysis at 100 uM after 30 mins by spectrophotometry. The class given is cell-based, Erythrocyte. The settings on record: read-out: Activity. Summed up: (§4)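 Human erythrocytes suspended in PBS were exposed to lipopeptides at 0.001–0.4 mmol/l and hemolysis was measured.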
The test system of data set [13] is Candida albicans. Briefly: Antifungal activity against Candida albicans ATCC 10231 assessed as increase in intracellular potassium release after 30 mins. The class given is functional, organism-based. The method in brief: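 Efflux of K+ from C. albicans cells was monitored continuously with a potassium-selective electrode. Release was expressed relative to a positive control, and EK50 was taken as the concentration releasing 50% of intracellular potassium.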

The next data set relates to Pichia kudriavzevii. Briefly: Antifungal activity against Candida krusei ATCC 6258 after 24 to 48 hrs by serial broth microdilution susceptibility test. The class given is functional. The method in brief: as §1
Data set [14] is described as follows: Toxicity in human erythrocytes assessed as hemolysis at 300 uM after 30 mins by spectrophotometry. Type of data set: cell-based, Erythrocyte. The settings on record: read-out: Activity. The method in brief: as §4
The next data set has as its system Pseudomonas aeruginosa. The data set can be described thus: Antibacterial activity against Pseudomonas aeruginosa ATCC 27853 after 18 to 24 hrs by serial broth microdilution susceptibility test. The class given is functional. The method in brief:
as §1

Consider `CCCCCCCCNC(=O)[C@H](Cc1ccccc1)NC(=O)[C@H](CCCCNC(=O)[C@@H](N)CCCCNC(=O)OCc1ccccc1Cl)NC(=O)[C@@H](N)CCCCNC(=O)OCc1ccccc1Cl`, for which the MIC against Candida albicans [1] amounted to 60 µM (≈ 59.9 µg/mL); with Escherichia coli [2] it was 8 µM (≈ 7.98 µg/mL); in data set [3], 119 µM (≈ 119 µg/mL); against Acinetobacter baumannii, 60 µM (≈ 59.9 µg/mL); in the data set on Escherichia coli [6], 8 µM (≈ 7.98 µg/mL); against Candida parapsilosis, 15 µM (≈ 15 µg/mL). Also, the MIC stood at 7 µM (≈ 6.99 µg/mL) in data set [7]; 30 µM (≈ 29.9 µg/mL) in the data set on Staphylococcus aureus [8]; 8 µM (≈ 7.98 µg/mL) against Staphylococcus aureus [10]; 15 µM (≈ 15 µg/mL) against Pichia kudriavzevii; 120 µM (≈ 120 µg/mL) with Pseudomonas aeruginosa. Further, the inhibition in the data set on Candida albicans [4] was 43%; with Candida albicans [5], “Dose-dependent effect”. The outcome in the data set with Candida albicans [9] was inactive. The result in the data set with Candida albicans [11] was Active. Further, the hemolysis at 0.5 h, 100 µM in data set [12] was 1%. Further, the Activity result in the data set with Candida albicans [13] is “Dose-dependent effect”. In addition, the EC50 in the data set on Candida albicans [13] (Candida albicans, ATCC 10231, 0.5 h) turned out to be 17 µM. In addition, the hemolysis at 0.5 h, 300 µM in [14] is 10%.
